Measured values published in ChEMBL document CHEMBL3120069, “Chemical genetics-based discovery of indole derivatives as HCV NS5B polymerase inhibitors” (Eur J Med Chem, 2014).

Key:
Hepatitis C virus [1] = assay: Antiviral activity against Hepatitis C virus JFH-1 J6 genotype 2a infected in human Huh7.5 cells assessed as inhibition of viral core synthesis after 120 hrs by Western blot analysis; assay type: functional, organism-based
Method in brief: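 J6/JFH1 RNA-transfected Huh7.5 cells, 1.5 × 10⁵ per well, given DMSO or increasing concentrations for 120 h. RIPA lysates with protease inhibitors, protein by Bradford; HCV core and β-actin by Western blot, core normalised to β-actin. EC50 from dose-response.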

[2] = Selectivity ratio of EC50 for Hepatitis C virus JFH-1 J6 genotype 2a to EC50 for Hepatitis C virus Con1 Bart79I genotype 1b expressing NS5A S2204I mutant; assay type: functional
Hepatitis C virus [3] = assay: Antiviral activity against Hepatitis C virus Con1 Bart79I genotype 1b expressing YFP/NS5A S2204I mutant infected in human Huh7.5 cells assessed as inhibition of viral RNA replication after 72 hrs by real time qRT-PCR analysis; settings: subtype 1b Con1 Bart79I, Huh-7, 72 h
[4] = Selectivity index, ratio of CC50 for human Huh7.5 cells to EC50 for Hepatitis C virus JFH-1 J6 genotype 2a infected in human Huh7.5 cells; assay type: toxicity, cell-based, Huh-7; settings: read-out: Ratio CC50/EC50
Hepatitis C virus [5] = assay: Antiviral activity against Hepatitis C virus Con1 Bart79I genotype 1b expressing YFP infected in human Huh7.5 cells assessed as NS5A S2204I mutant synthesis at 5 uM after 120 hrs by FACS analysis (reference value: 66%); assay type: functional, Hepacivirus hominis, subtype 1b Con1 Bart79I, Huh-7
Method in brief: (§1)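 Huh7.5 cells stably carrying Bart79I-YFP subgenomic replicon (G418 selection), treated with DMSO or compound. Dose series over 5 days (120 h), or 10 M with sampling at 24, 48, 72 h. Cells washed, resuspended in PBS, and NS5A-YFP-positive cells counted by FACS. EC50 and T1/2 taken from response curves.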

Hepatitis C virus [6] = assay: Antiviral activity against Hepatitis C virus Con1 Bart79I genotype 1b expressing NS5A S2204I mutant infected in human Huh7.5 cells assessed as inhibition of viral RNA replication at 10 uM by real time qRT-PCR analysis; assay type: functional, organism-based; settings: Hepacivirus hominis, subtype 1b Con1 Bart79I, Huh-7, TDE = time-dependent effect
Method in brief: (§2)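 Huh7.5 cells stably carrying Bart79I genotype 1b subgenomic replicon (G418 750 mg/ml selection, 3 weeks), 3×10⁵ cells/well with DMSO or compound. Dose series over 72 h, or 10 M for increasing periods. Viral and host GAPDH RNA measured by real-time qRT-PCR. EC50 and T1/2 taken from response curves of triplicate experiments.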

Hepatitis C virus [7] = assay: Antiviral activity against Hepatitis C virus Con1 Bart79I genotype 1b expressing YFP infected in human Huh7.5 cells assessed as NS5A S2204I mutant synthesis at 10 uM after 48 hrs by FACS analysis (reference value: 52.2%); assay type: functional, Hepacivirus hominis, subtype 1b Con1 Bart79I, Huh-7; method in brief: as §1
Hepatitis C virus [8] = assay: Antiviral activity against Hepatitis C virus JFH-1 J6 genotype 2a infected in human Huh7.5 cells assessed as inhibition of viral core synthesis at 10 uM by Western blot analysis; assay type: functional, organism-based; settings: Hepacivirus hominis, subtype 2a JFH1 J6, Huh-7, TDE = time-dependent effect
Method in brief: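 J6/JFH1 RNA-transfected Huh7.5 cells on 10 µM compound, lysed at 24, 48, 72 h. HCV core and β-actin probed by Western blot, core intensity normalised to β-actin; T1/2 from the time-response curve.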

[9] = Cytotoxicity against human Huh7.5 cells assessed as cell viability after 72 hrs by MTT assay; assay type: cell-based, Huh-7
[10] = Inhibition of recombinant HCV N-terminal hexahistidine-tagged NS5B Cdelta21 RdRp expressed in Escherichia coli assessed as incorporation of [alpha-32P]-UTP in RNA after 2 hrs by autoradiographic analysis; set-up: species or system Hepacivirus hominis
Method in brief: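 N-terminal His6-tagged recombinant HCV NS5B from E. coli, primer-dependent elongation with poly(A) template (1 µg) and oligo(U)20 (10 pmol). Buffer: 50 mM Tris-HCl pH 7.5, 50 mM NaCl, 100 mM K glutamate, 2 mM MgCl2, 1 mM DTT, RNase inhibitor, UTP plus [α-³²P]UTP. Increasing compound concentrations; IC50 from dose-response curve.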

Hepatitis C virus [11] = assay: Antiviral activity against Hepatitis C virus Con1 Bart79I genotype 1b infected in human Huh7.5 cells assessed as time required for reducing NS5A S2204I mutant level by half at 10 uM by Western blot analysis; assay type: functional, organism-based; settings: Hepacivirus hominis, subtype 1b Con1 Bart79I, Huh-7
Method in brief: (§3)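 Bart79I replicon Huh7.5 cells, 1.5×10⁵/well, treated with DMSO or compound. Dose series for 5 days (120 h), or 10 M for 24, 48, 72 h. Lysed in RIPA with protease inhibitors and protein quantified by Bradford. NS5A and β-actin measured by Western blot, with NS5A normalized to β-actin. EC50 and T1/2 taken from response curves.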

Hepatitis C virus [12] = assay: Antiviral activity against Hepatitis C virus JFH-1 J6 genotype 2a infected in human Huh7.5 cells assessed as inhibition of viral RNA replication after 72 hrs by real time qRT-PCR analysis; assay type: functional, organism-based
Hepatitis C virus [13] = assay: Antiviral activity against Hepatitis C virus Con1 Bart79I genotype 1b infected in human Huh7.5 cells assessed as inhibition of NS5A S2204I mutant synthesis at 10 uM by Western blot analysis; assay type: functional, organism-based; settings: Hepacivirus hominis, subtype 1b Con1 Bart79I, Huh-7, TDE = time-dependent effect; method in brief: as §3
Hepatitis C virus [14] = assay: Antiviral activity against Hepatitis C virus Con1 Bart79I genotype 1b expressing YFP infected in human Huh7.5 cells assessed as NS5A S2204I mutant synthesis at 2 uM after 120 hrs by FACS analysis (reference value: 66%); assay type: functional, Hepacivirus hominis, subtype 1b Con1 Bart79I, Huh-7; method in brief: as §1
Hepatitis C virus [15] = assay: Antiviral activity against Hepatitis C virus Con1 Bart79I genotype 1b expressing YFP infected in human Huh7.5 cells assessed as inhibition of NS5A S2204I mutant synthesis at 10 uM by FACS analysis; assay type: functional, organism-based; settings: Hepacivirus hominis, subtype 1b Con1 Bart79I, Huh-7, TDE = time-dependent effect; method in brief: as §1
Hepatitis C virus [16] = assay: Antiviral activity against Hepatitis C virus Con1 Bart79I genotype 1b expressing YFP infected in human Huh7.5 cells assessed as inhibition of NS5A S2204I mutant synthesis after 120 hrs by FACS analysis; assay type: functional, organism-based; settings: subtype 1b Con1 Bart79I; method in brief: as §1
Hepatitis C virus [17] = assay: Antiviral activity against Hepatitis C virus JFH-1 J6 genotype 2a infected in human Huh7.5 cells assessed as inhibition of viral RNA replication after 72 hrs by luciferase reporter gene assay; assay type: functional, organism-based, Hepacivirus hominis; settings: subtype 2a JFH1 J6, Huh-7, 72 h
Hepatitis C virus [18] = assay: Antiviral activity against Hepatitis C virus Con1 Bart79I genotype 1b expressing NS5A S2204I mutant infected in human Huh7.5 cells assessed as time required for reducing viral RNA level by half at 10 uM by real time qRT-PCR analysis; assay type: functional, organism-based; settings: Hepacivirus hominis, subtype 1b Con1 Bart79I, Huh-7; method in brief: as §2
[19] = Hepacivirus hominis, subtype 2a JFH1 J6, Huh-7

With C/C(=C\c1c[nH]c2ccc(C#N)cc12)C(=O)Nc1ccc(C(C)(C)C)cc1 the inhibition (Hepatitis C virus [1]; [19]) was “Dose-dependent effect”, the EC50 (Hepatitis C virus [1]; subtype 2a JFH1 J6, Huh-7, 120 h) was 2 µM and the “Ratio EC50” value [2] was 3.2. The EC50 (Hepatitis C virus [3]) was 4.77 µM, the selectivity ratio [4] was 56.9 and the Activity (Hepatitis C virus [5]) was 0.7%. For the same compound, the inhibition (Hepatitis C virus [6]) was “tde”, the Activity (Hepatitis C virus [7]) was 11.8% and the inhibition (Hepatitis C virus [8]) was “tde”. It also gave a CC50 at 72 h [9] of 61.8 µM, an IC50 [10] of 0.292 µM and a T1/2 (Hepatitis C virus [11]) of 31.7 h. The inhibition (Hepatitis C virus [12]; [19]) was “Dose-dependent effect”, the EC50 (Hepatitis C virus [12]; subtype 2a JFH1 J6, Huh-7, 72 h) was 1.9 µM and the inhibition (Hepatitis C virus [13]) was “tde”. The Activity (Hepatitis C virus [14]) was 4.2%, the inhibition (Hepatitis C virus [15]) was “tde” and the inhibition (Hepatitis C virus [16]; Hepacivirus hominis, Huh-7) was “Dose-dependent effect”. It also gave an EC50 (Hepatitis C virus [16]; Huh-7, 120 h) of 1.03 µM, an EC50 (Hepatitis C virus [17]) of 1.1 µM and an EC90 (Hepatitis C virus [17]) of 2.1 µM. For the same compound, the T1/2 (Hepatitis C virus [18]) was 31.5 h.
